Measured values from ChEMBL document CHEMBL1143387, “Synthesis of 18F-labelled 2-(4'-fluorophenyl)-1,3-benzothiazole and evaluation as amyloid imaging agent in comparison with [11C]PIB” (Bioorg Med Chem Lett, 2009).

Experiments:
[1] = test system: Kidney; assay: Biodistribution in NMRI mouse kidneys assessed per gram of tissue at 3.7 MBq/mL after 60 mins by gamma counter; assay type: ADME, organism-based; details: in vivo, 1 h
Outline: (§1)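 Male NMRI mice (30–40 g), anaesthetised by ip Hypnorm (0.1 ml), given 0.1 ml diluted tracer via tail vein (ethanol ≤10%, THF ≤0.02%). Killed by decapitation at 2 or 60 min pi, n = 4 per time point. Blood and organs dissected and weighed, radioactivity gamma-counted with background correction. Reported as % ID or % ID/g; total blood activity assumes blood mass 7% of body mass.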

[2] = test system: Liver; assay: Biodistribution in NMRI mouse liver at 3.7 MBq/mL after 2 mins by gamma counter; assay type: ADME, organism-based; details: in vivo; outline: as §1
[3] = test system: Liver; assay: Biodistribution in NMRI mouse liver assessed per gram of tissue at 3.7 MBq/mL after 2 mins by gamma counter; assay type: ADME, organism-based; details: in vivo; outline: as §1
[4] = test system: Liver; assay: Biodistribution in NMRI mouse liver at 3.7 MBq/mL after 60 mins by gamma counter; assay type: ADME, organism-based; details: in vivo, 1 h; outline: as §1
[5] = test system: Liver; assay: Biodistribution in NMRI mouse liver assessed per gram of tissue at 3.7 MBq/mL after 60 mins by gamma counter; assay type: ADME, organism-based; details: in vivo, 1 h; outline: as §1
[6] = test system: Lung; assay: Biodistribution in NMRI mouse lungs at 3.7 MBq/mL after 2 mins by gamma counter; assay type: ADME, organism-based; details: in vivo; outline: as §1
[7] = test system: Lung; assay: Biodistribution in NMRI mouse lungs assessed per gram of tissue at 3.7 MBq/mL after 2 mins by gamma counter; assay type: ADME, organism-based; details: in vivo; outline: as §1
[8] = test system: Lung; assay: Biodistribution in NMRI mouse lungs at 3.7 MBq/mL after 60 mins by gamma counter; assay type: ADME, organism-based; details: in vivo, 1 h; outline: as §1
[9] = test system: Lung; assay: Biodistribution in NMRI mouse lungs assessed per gram of tissue at 3.7 MBq/mL after 60 mins by gamma counter; assay type: ADME, organism-based; details: in vivo, 1 h; outline: as §1
[10] = test system: Intestine; assay: Biodistribution in NMRI mouse intestine at 3.7 MBq/mL after 2 mins by gamma counter; assay type: ADME, organism-based; details: in vivo; outline: as §1
[11] = test system: Blood; assay: Biodistribution in NMRI mouse blood at 3.7 MBq/mL after 2 mins by gamma counter; assay type: ADME, organism-based; details: in vivo; outline: as §1
[12] = test system: Blood; assay: Biodistribution in NMRI mouse blood assessed per gram of tissue at 3.7 MBq/mL after 2 mins by gamma counter; assay type: ADME, organism-based; details: in vivo; outline: as §1
[13] = test system: Blood; assay: Biodistribution in NMRI mouse blood at 3.7 MBq/mL after 60 mins by gamma counter; assay type: ADME, organism-based; details: in vivo, 1 h; outline: as §1
[14] = test system: Blood; assay: Biodistribution in NMRI mouse blood assessed per gram of tissue at 3.7 MBq/mL after 60 mins by gamma counter; assay type: ADME, organism-based; details: in vivo, 1 h; outline: as §1
[15] = Biodistribution in NMRI mouse cerebrum at 3.7 MBq/mL after 2 mins by gamma counter; assay type: ADME, organism-based; details: in vivo; outline: as §1
[16] = Biodistribution in NMRI mouse cerebrum assessed per gram of tissue at 3.7 MBq/mL after 2 mins by gamma counter; assay type: ADME, organism-based; details: in vivo; outline: as §1
[17] = Biodistribution in NMRI mouse cerebrum at 3.7 MBq/mL after 60 mins by gamma counter; assay type: ADME, organism-based; details: in vivo, 1 h; outline: as §1
[18] = Biodistribution in NMRI mouse cerebrum assessed per gram of tissue at 3.7 MBq/mL after 60 mins by gamma counter; assay type: ADME, organism-based; details: in vivo, 1 h; outline: as §1
[19] = test system: Cerebellum; assay: Biodistribution in NMRI mouse cerebellum at 3.7 MBq/mL after 2 mins by gamma counter; assay type: ADME, organism-based; details: in vivo; outline: as §1
[20] = test system: Cerebellum; assay: Biodistribution in NMRI mouse cerebellum assessed per gram of tissue at 3.7 MBq/mL after 2 mins by gamma counter; assay type: ADME, organism-based; details: in vivo; outline: as §1
[21] = test system: Cerebellum; assay: Biodistribution in NMRI mouse cerebellum at 3.7 MBq/mL after 60 mins by gamma counter; assay type: ADME, organism-based; details: in vivo, 1 h; outline: as §1
[22] = test system: Cerebellum; assay: Biodistribution in NMRI mouse cerebellum assessed per gram of tissue at 3.7 MBq/mL after 60 mins by gamma counter; assay type: ADME, organism-based; details: in vivo, 1 h; outline: as §1
[23] = Biodistribution in NMRI mouse liver/gallbladder at 3.7 MBq/mL after 2 mins by gamma counter; assay type: ADME, organism-based; details: in vivo; outline: as §1
[24] = Biodistribution in NMRI mouse liver/gallbladder at 3.7 MBq/mL after 60 mins by gamma counter; assay type: ADME, organism-based; details: in vivo, 1 h; outline: as §1
[25] = test system: Kidney; assay: Biodistribution in NMRI mouse kidneys at 3.7 MBq/mL after 60 mins by gamma counter; assay type: ADME, organism-based; details: in vivo, 1 h; outline: as §1
[26] = test system: Kidney; assay: Biodistribution in NMRI mouse kidneys assessed per gram of tissue at 3.7 MBq/mL after 2 mins by gamma counter; assay type: ADME, organism-based; details: in vivo; outline: as §1
[27] = test system: Kidney; assay: Biodistribution in NMRI mouse kidneys at 3.7 MBq/mL after 2 mins by gamma counter; assay type: ADME, organism-based; details: in vivo; outline: as §1
[28] = Biodistribution in NMRI mouse urine at 3.7 MBq/mL after 60 mins by gamma counter; assay type: ADME, organism-based; details: in vivo, 1 h; outline: as §1
[29] = Biodistribution in NMRI mouse urine at 3.7 MBq/mL after 2 mins by gamma counter; assay type: ADME, organism-based; details: in vivo; outline: as §1
[30] = Partition coefficient, log P at pH 7.4; assay type: physicochemical; details: octanol/water

- Activity [1]: 8.2 % ID/g
- Activity [2]: 21.8 %ID
- Activity [3]: 10.2 % ID/g
- Activity [4]: 11.7 %ID
- Activity [5]: 5.3 % ID/g
- Activity [6]: 3.9 %ID
- Activity [7]: 13.8 % ID/g
- Activity [8]: 0.4 %ID
- Activity [9]: 1.5 % ID/g
- Activity [10]: 8.5 %ID
- Activity [11]: 7.8 %ID
- Activity [12]: 2.9 % ID/g
- Activity [13]: 1.8 %ID
- Activity [14]: 0.6 % ID/g
- Activity [15]: 1.03 %ID
- Activity [16]: 3.2 % ID/g
- Activity [17]: 0.07 %ID
- Activity [18]: 0.21 % ID/g
- Activity [19]: 0.33 %ID
- Activity [20]: 3.35 % ID/g
- Activity [21]: 0.02 %ID
- Activity [22]: 0.21 % ID/g
- Activity [23]: 30.3 %ID
- Activity [24]: 49.4 %ID
- Activity [25]: 5.9 %ID
- Activity [26]: 17.9 % ID/g
- Activity [27]: 11.4 %ID
- Activity [28]: 15.5 %ID
- Activity [29]: 0.6 %ID
- logD [30]: 2.86
SMILES: [18F]c1ccc(-c2nc3ccccc3s2)cc1
